Only some compounds are listed: those with a hit (about 2.7% of all), similar ones and a draw of the others.
MC4R antag cAMP: antagonists of human melanocortin 4 receptor (MC4R) | MC4R-expressing cells, MTII-stimulated cAMP, LANCE TR-FRET | inhibition, % at 6.5 µM | 360,000 tested, 0.48% active | AID 540295;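 active means inhibition above its plate's cutoff, the mean of tested wells on that plate plus 3 SD, cut at about 29% in these data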;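 further: 0% = Melanotan II alone and 100% = Melanotan II plus saturating MCL0020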
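Test system: U2OS cells stably expressing human melanocortin 4 receptor (MC4R); also added: Melanotan II challenge; compound: 6.5 µM single dose; timing: 30-min compound preincubation, 1-h Melanotan II challenge, 1-h detection, room temperature; signal: Eu-cAMP/anti-cAMP TR-FRET, emission 671 nm; repeats: one well per compound, no replicates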
MC4R barr agon: human MC4R agonism via beta-arrestin | 360,000 tested, 0.98% active | P32245 | U2OS MC4R beta-arrestin complementation, luminescence; percent of melanotan II response, DMSO zero | activation, % at 8.9 µM;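 active means activation above a per-plate cutoff, the mean activation of sample wells on that plate plus 3 SD, cut at about 8% in these data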
HTR2A ag: mouse HTR2A agonism via beta-arrestin recruitment | CHO-K1 mHTR2A beta-arrestin complementation, luminescence; percent of 30 µM serotonin response | P35363 | activation, % at 7.6 µM | 360,000 tested, 0.66% active;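 active means activation above a run cutoff, the mean activation of all tested compounds plus 3 SD, cut at about 14% in these data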;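 further: 0% = plate median of compound wells and 100% = 30 µM serotonin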
Target sequence (P35363 whole entry, looked up): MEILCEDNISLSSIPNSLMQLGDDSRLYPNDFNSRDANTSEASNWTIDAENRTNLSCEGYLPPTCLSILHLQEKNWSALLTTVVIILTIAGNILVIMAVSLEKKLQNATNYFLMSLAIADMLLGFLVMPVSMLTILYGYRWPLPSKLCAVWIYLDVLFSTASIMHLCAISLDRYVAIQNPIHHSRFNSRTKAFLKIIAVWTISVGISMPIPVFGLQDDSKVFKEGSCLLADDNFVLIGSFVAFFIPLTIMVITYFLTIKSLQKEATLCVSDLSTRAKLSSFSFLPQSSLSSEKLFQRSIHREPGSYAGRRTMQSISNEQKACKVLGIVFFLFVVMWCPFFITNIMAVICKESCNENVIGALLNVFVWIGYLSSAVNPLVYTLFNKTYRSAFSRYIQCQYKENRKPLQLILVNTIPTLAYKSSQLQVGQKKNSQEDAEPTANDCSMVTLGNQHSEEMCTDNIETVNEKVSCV
Lipid droplet: modulators of hepatic lipid droplet formation; AML12 mouse hepatocytes, oleate lipid droplets, BODIPY imaging; inhibition, % at 6.5 µM; 240,000 tested, 0.4% active;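 active means lipid droplet intensity inhibited by at least 50%, with more than 500 cells counted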
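System: AML12 hepatocytes (mouse). Probe or stimulus: oleic acid at 100 µM to induce lipid droplet formation. Times: overnight treatment with compound plus oleate. Detection: Image-based BODIPY and DAPI two-channel analysis. Evaluation: percent inhibition of filter-corrected integrated lipid droplet intensity per well.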
NTR1 agonist: activates human neurotensin receptor 1; AID 493036; NTR1-U2OS beta-arrestin-GFP spot imaging, agonist mode; P30989; activation, % at 20 µM; 330,000 tested, 0.17% active;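 active means activation at or above 40% of the spot to cytoplasm intensity ratio, with at least 20 cells analyzed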;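 further: 0% = DMSO without peptide and 100% = 100 nM NTR1 peptide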
PREPL inhibitor: inhibits the human prolyl oligopeptidase-like enzyme. Q4J6C6. recombinant PREPL, fluorescence polarization activity-based probe. inhibition, % at 5.96 µM. 320,000 tested, 0.68% active. AID 2751; in the data active means inhibition above about 43%;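 further: 0% = enzyme with DMSO and 100% = wells lacking enzyme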
Lipid drop inh: hepatic lipid droplet formation inhibition, confirmed | shares compounds with Lipid droplet | AML12 mouse hepatocytes, BODIPY lipid droplet imaging; droplets induced with 100 µM oleic acid | inhibition, % at 5.2 µM | 870 tested, 65% active;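 active means inhibition of lipid droplet metric at least 50%, with more than 300 cells in each of four replicates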;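 further: plate controls were DMSO with oleic acid for no effect and 5 µM Triacsin-C for full effect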
AML12 tox img: counter-screen for cytotoxicity in AML12 mouse hepatocytes | shares compounds with Lipid droplet | DAPI nuclear morphology cytotoxicity imaging; stronger effect = higher value; cells fed 100 µM oleate overnight | z-score at 5 µM | 870 tested, 3% active | AID 463200; in the data active means z-score above about 6.3;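 further: compound exposure lasted overnight at 37 °C before fixation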
AML12 tox conf: confirmation of cytotoxicity in AML12 mouse hepatocytes | AML12 mouse hepatocyte viability, ATP luminescence; cells loaded with 100 µM oleic acid | shares compounds with Lipid droplet | 530 tested, under 10 active | cytotoxicity, % at 50 µM;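 active means cytotoxicity above 50% in each of four replicates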;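 further: compound exposure lasted overnight at 37 °C before the ATP read; 0% = DMSO-treated cells and 100% = wells with no cells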
An asterisk follows results filed as active.

Screening C/C(=N\Nc1nc(-c2ccccc2)cs1)c1cccs1 returned MC4R antag cAMP -1, MC4R barr agon 1, HTR2A ag 1, Lipid droplet 52*, NTR1 agonist -1, PREPL inhibitor 0, Lipid drop inh 96*, AML12 tox img -1.2 and AML12 tox conf 28.
`C[C@H](CO)N1C[C@H](C)[C@@H](CN(C)C(=O)NC2CCCCC2)Oc2c(NC(=O)c3ccncc3)cccc2C1=O` gave MC4R antag cAMP -5, MC4R barr agon 1, HTR2A ag 3, NTR1 agonist -2 and PREPL inhibitor 13.
For O=C1c2ccccc2C2=Nc3ccccc3SC(c3cccc(F)c3)C12 (configuration not stated) the results were MC4R antag cAMP 8, MC4R barr agon -3, HTR2A ag -9, Lipid droplet 66*, NTR1 agonist 18, PREPL inhibitor 17, Lipid drop inh 65 and AML12 tox img 8.8*.
For CCN(CC(=O)Nc1ccccc1C(F)(F)F)C(=O)c1cc(-c2cccs2)nn1-c1ccccc1 the results were MC4R antag cAMP 13, MC4R barr agon 4, HTR2A ag 3, Lipid droplet 65*, NTR1 agonist 10, PREPL inhibitor 2, Lipid drop inh 103*, AML12 tox img -0.44 and AML12 tox conf 14.
`COc1ccc(NC(=O)C(CC(C)C)NC(=O)C2CCC(C)CC2)c(OC)c1` (configuration not stated) gave MC4R antag cAMP 9, MC4R barr agon 1, HTR2A ag 4, Lipid droplet -2, NTR1 agonist 1 and PREPL inhibitor 21.
For COc1ccccc1N1CCN(S(=O)(=O)c2ccc(-c3ccc(=O)[nH]n3)o2)CC1 the results were MC4R antag cAMP 0, MC4R barr agon -3, HTR2A ag -3, Lipid droplet 2, NTR1 agonist 2 and PREPL inhibitor 0.
CCOc1ccc(CCNC(=O)CCNC(=O)c2ccccc2Cl)cc1OCC was read as MC4R antag cAMP 5, MC4R barr agon -3, HTR2A ag 4, Lipid droplet 68*, NTR1 agonist 0, PREPL inhibitor 3, Lipid drop inh 88*, AML12 tox img 0.71 and AML12 tox conf 13.
Screening Cc1ccc(NC(=O)CSc2nnc3n2CCCCC3)cc1S(=O)(=O)N1CCOCC1 returned MC4R antag cAMP -1, MC4R barr agon 0 and HTR2A ag -1.
For CN1C(=O)c2ccccc2Sc2ccc(C(=O)O)cc21 the results were MC4R antag cAMP 10, MC4R barr agon 0, HTR2A ag 0, Lipid droplet 12, NTR1 agonist 0 and PREPL inhibitor -2.
`CC1CCC(NS(=O)(=O)c2ccc(N3CCCC3=O)cc2)CC1` (configuration not stated) gave MC4R antag cAMP -5, MC4R barr agon 1, HTR2A ag 7, Lipid droplet 19, NTR1 agonist 1 and PREPL inhibitor -11.
For CCOC(=O)c1c(C)[nH]c(N=Nc2ccccc2Cl)c1C the results were MC4R antag cAMP 8, MC4R barr agon -1, HTR2A ag -3, Lipid droplet 65*, NTR1 agonist 12, PREPL inhibitor 33, Lipid drop inh 105*, AML12 tox img 0.39 and AML12 tox conf 5.
COc1ccc(OC)c(S(=O)(=O)NC(=O)C2(C)CCN2C(=O)C2(c3ccc(Cl)cc3)CC2)c1 (configuration not stated) was read as MC4R antag cAMP 23, MC4R barr agon -1 and HTR2A ag 0.
Screening Cc1cc(O)c(C)c(O)c1/C=N/NC(=O)c1cccnc1 returned MC4R antag cAMP 0, MC4R barr agon -1, HTR2A ag 0, Lipid droplet 59*, NTR1 agonist 1, PREPL inhibitor 8, Lipid drop inh 0 and AML12 tox img -1.1.
Screening O=C(C1CCN(S(=O)(=O)c2ccc(Cl)cc2)CC1)N1CCCC1 returned MC4R antag cAMP 10, MC4R barr agon -1, HTR2A ag 7, Lipid droplet -7, NTR1 agonist 0 and PREPL inhibitor 6.
O=[N+]([O-])c1c(NCCCO)cc(Sc2ccc(Cl)cc2)c2nonc12 was read as MC4R antag cAMP -36, MC4R barr agon -4, HTR2A ag 4, Lipid droplet 8 and PREPL inhibitor -3.
CCOc1nc(-c2ccncc2)nc2ccccc12 was read as MC4R antag cAMP 8, MC4R barr agon 1, HTR2A ag 2, Lipid droplet 53*, NTR1 agonist 3, PREPL inhibitor 3, Lipid drop inh 32 and AML12 tox img -0.32.
For O=C(NC1CC1)c1ccc(NS(=O)(=O)c2ccc(F)cc2)cc1 the results were MC4R antag cAMP 0, MC4R barr agon 0, HTR2A ag -2, NTR1 agonist -1 and PREPL inhibitor -4.
For CCOc1ccc2c(c1)-c1c(ssc1=S)C(C)(C)N2C(=O)CSC1=NCCS1 the results were MC4R antag cAMP 5, MC4R barr agon 1, HTR2A ag 4, Lipid droplet 54*, NTR1 agonist 5, PREPL inhibitor 30, Lipid drop inh 13 and AML12 tox img 0.2.
For COc1ccc(S(=O)(=O)N(c2onc(C)c2Cl)S(=O)(=O)c2ccc(OC)cc2)cc1 the results were MC4R antag cAMP 6, MC4R barr agon 1, HTR2A ag -2, Lipid droplet 60*, NTR1 agonist -2, PREPL inhibitor -15, Lipid drop inh 37 and AML12 tox img -1.2.
`COc1ncccc1C(=O)NC1CCCc2c1cnn2-c1ccc(C)c(C)c1` (configuration not stated) gave MC4R antag cAMP -2, MC4R barr agon -1, HTR2A ag -3, Lipid droplet 58*, NTR1 agonist 1, PREPL inhibitor 1, Lipid drop inh 92*, AML12 tox img -0.4 and AML12 tox conf -1.
Cc1cccc(NC(=O)c2cccc(OC(=S)N3CCOCC3)c2)c1 was read as MC4R antag cAMP 3, MC4R barr agon 0, HTR2A ag 0, Lipid droplet 84*, NTR1 agonist -1, PREPL inhibitor 2, Lipid drop inh 104*, AML12 tox img 0.092 and AML12 tox conf 5.
`CC(=O)C1=C(C)NC(SCSc2ccccc2)=C(C#N)C1c1cccnc1` (configuration not stated) gave Lipid droplet 59*, NTR1 agonist 6, PREPL inhibitor 17, Lipid drop inh 79*, AML12 tox img 0.91 and AML12 tox conf -7.
